# Screens from PubChem BioAssay.
# Sampled rows, rich in hits. Any-hit rate of the full collection: about 3.9%.
# M1 ag – human M1 muscarinic receptor agonism. P11229. CHO-K1 hM1, Fluo-8 calcium fluorescence, agonist mode; 0% DMSO, 100% acetylcholine EC100. activation, % at 3 µM. hit rate 0.33% among 360,000;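 active = activation above the run's mean compound activation plus 3 SD, cut at about 16% in these data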;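 note: peak over basal fluorescence ratio within a 140 s kinetic read after compound addition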
# TAAR1 ag – human TAAR1 agonism | activation, % at 3 µM | hit rate 0.99% among 360,000 | Q96RJ0 | CHO RD-HGA16 TAAR1, Fluo-8 calcium fluorescence; vehicle wells 0%, saturating PEA agonist 100%;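 active = activation above the mean activation of all test compounds in the run plus 3 SD, cut at about 38% in these data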
#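 Benchmarks: low control DMSO, high control PEA (EC100); System: CHO RD-HGA16 cells carrying human TAAR1 plus Gα16; Detection: Fluo-8 fluorescence, 5 s baseline then 140 s kinetic read; Schedule: 17-24 h plating, Fluo-8 75 min 37 °C, 30 min RT; Read-out basis: % activation from peak over basal fluorescence ratio, DMSO-to-PEA scaled.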
# CHRM1 antagonist – human CHRM1 antagonism; hit rate 1.3% among 360,000; AID 588852; CHO-K1 hM1, Fluo-8 calcium fluorescence, ACh EC80 antagonist; inhibition, % at 3 µM; P11229;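 active = percent inhibition above its own plate's cutoff, namely the mean of that plate's compound wells plus 3 SD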;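 note: peak over basal fluorescence ratio during 140 s after agonist addition; 0% = ACh EC80 plus DMSO and 100% = DMSO alone without agonist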
# m5-HT2A agonist – activates the mouse 5-HT2A serotonin receptor; hit rate 0.66% among 360,000; activation, % at 7.6 µM; AID 624169; P35363; CHO-K1 mHTR2A beta-arrestin complementation, luminescence; percent of 30 µM serotonin response;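 active = activation above a run cutoff, the mean activation of all tested compounds plus 3 SD, cut at about 14% in these data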;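 note: 0% = plate median of compound wells and 100% = 30 µM serotonin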
# Target sequence (P35363 whole entry, looked up): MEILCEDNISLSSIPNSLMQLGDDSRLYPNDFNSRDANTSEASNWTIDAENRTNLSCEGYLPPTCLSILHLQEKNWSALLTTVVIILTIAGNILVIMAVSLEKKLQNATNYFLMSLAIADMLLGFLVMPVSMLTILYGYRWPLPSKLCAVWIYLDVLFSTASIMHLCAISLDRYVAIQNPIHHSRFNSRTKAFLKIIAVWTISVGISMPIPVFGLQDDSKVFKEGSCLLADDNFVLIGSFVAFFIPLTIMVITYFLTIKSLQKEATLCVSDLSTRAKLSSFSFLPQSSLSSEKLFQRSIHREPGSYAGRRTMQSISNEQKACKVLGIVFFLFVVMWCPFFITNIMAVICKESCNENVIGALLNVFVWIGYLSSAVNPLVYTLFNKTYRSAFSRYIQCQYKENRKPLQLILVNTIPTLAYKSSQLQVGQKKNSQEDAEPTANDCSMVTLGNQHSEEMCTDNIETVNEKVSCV
# TAAR1 antagonist – antagonists of human TAAR1; Q96RJ0; hit rate 1.5% among 360,000; inhibition, % at 3 µM; AID 624466; CHO RD-HGA16 TAAR1, Fluo-8 calcium fluorescence, antagonist;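 active = inhibition above a per-plate cutoff, the mean inhibition of test compounds on that plate plus 3 SD, cut at about 49% in these data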;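 note: 0% = DMSO plus EC80 beta-PEA response and 100% = DMSO alone without agonist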
#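 Material: RD-HGA16 CHO cells with stable hTAAR1 and Gα16; Dosing: single nominal final test compound concentration of 3 µM; Schedule: seeding 17-24 h prior, 75-min 37 °C, 30-min RT dye loading; Detection: kinetic Fluo-8 calcium fluorescence measurement; Measure: % inhibition from peak post-agonist over basal fluorescence ratio; Benchmarks: vehicle and agonist controls.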
# CHRM1 PAM – potentiates human M1 receptor response to acetylcholine; activation, % at 3 µM; CHO-K1 hM1, Fluo-8 calcium fluorescence, ACh EC20; 0% = ACh EC20, 100% = maximal ACh; hit rate 0.088% among 360,000; in the data active = activation above about 19%, passing the limit was not always enough
# OPRM1 ag – counter-screen for mouse HTR2A agonists: human mu opioid receptor agonists. shares compounds with m5-HT2A agonist. U2OS OPRM1 beta-arrestin PathHunter, luminescence; DMSO 0%, DAMGO 9.3 µM 100%. activation, % at 9.3 µM. hit rate 5.3% among 2,300;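 active = mean activation above the mean of DMSO-only wells plus 3 SD, cut at about 0.5% in these data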
# m5-HT2A ag conf – mouse HTR2A agonism confirmed. shares compounds with m5-HT2A agonist. CHO-K1 PathHunter beta-arrestin recruitment, luminescence; DMSO 0%, 30 µM serotonin 100%. activation, % at 7.6 µM. hit rate 19% among 2,300. AID 624381;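 active = mean activation across triplicates above the hit threshold derived in the original primary screen, cut at about 15% in these data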
# * hit, by the source's call; . = not tested or not shown.
SMILES,M1 ag,TAAR1 ag,CHRM1 antagonist,m5-HT2A agonist,TAAR1 antagonist,CHRM1 PAM,OPRM1 ag,m5-HT2A ag conf
OCCN1CCN(c2ncnc3c2c(-c2ccccc2)cn3-c2ccc(Br)cc2)CC1,-1,6,-4,-1,24,7,.,.
CC(=O)C1=C(c2ccccc2)NC(=O)NC1c1cccs1 (stereo unspecified),-4,3,-6,5,-9,5,.,.
COC(=O)C1=C(C)N(CCc2c[nH]c3ccc(OC)cc23)C(=O)C1,-5,1,-3,17*,-8,2,-1,0
CC(C)(C)NC(=O)NC(=O)CSc1n[nH]c(-c2ccccc2Br)n1,-7,-2,-4,1,-38,4,.,.
CCC(c1nnnn1-c1ccc(OC)cc1)N1CCN(C/C=C/c2ccccc2)CC1 (stereo unspecified),-7,1,3,15*,-7,-15,-1,24*
CC(OC(=O)Cc1coc2ccc3ccccc3c12)C(=O)NC(N)=O (stereo unspecified),-1,6,-3,-2,26,1,.,.
C=CCN(c1ccc(OC)cc1)S(=O)(=O)c1ccc(Cl)c(C(=O)OCC(=O)c2c(N)n(C)c(=O)n(C)c2=O)c1,-2,1,10,2,22,-7,.,.
COC(=O)N1CCCCC1c1cc(C(=O)Nc2cccc3c2CCCC3)no1 (stereo unspecified),-6,3,0,17*,-33,-1,0,-3
CN(CC(=O)Nc1ccc(F)cc1)C(=O)CSc1nnc(Cc2ccccc2)o1,-3,5,-4,-4,-3,4,.,.
CCN1C(=O)c2ccc(C(=O)Nc3nccs3)cc2C1=O,-1,3,-21,5,17,4,.,.
COc1ccccc1N1CCN(C(=O)CCCn2nc(C)c([N+](=O)[O-])c2C)CC1,-4,4,1,1,-4,-3,.,.
Cc1ccc(CN2CCNC(=O)C2CC(=O)O)o1 (stereo unspecified),0,1,-11,21*,6,11,-1,-4
O=C(O)c1ccccc1N/N=C\c1ccnc2ccccc12,-2,6,-14,14*,7,4,-1,1
O=C(CC1NCCc2ccccc21)Nc1ccccc1 (stereo unspecified),-11,10,4,-2,2,-1,.,.
CNC(=O)c1ccc(CNC(=O)OCC(F)(F)F)cc1,-3,7,5,25*,2,-1,0,2
O=C(COC(=O)CN1C(=O)C2CC=CCC2C1=O)Nc1cccc([N+](=O)[O-])c1 (stereo unspecified),-2,2,-6,1,-11,2,.,.
COc1ccccc1NC(=S)NCCc1ccc(F)cc1,-12,9,-1,-1,3,4,.,.
CCOC(=O)NC1c2ccccc2Oc2ccccc21,-6,-1,-28,-4,-28,8,.,.
Cc1cc(NC(=O)CSc2c3c(nc4ccccc24)CCC3)no1,-3,1,-14,15*,9,13,-1,-5
CC(OC(=O)c1ccccc1Br)C(=O)Nc1nc(-c2cccc([N+](=O)[O-])c2)cs1 (stereo unspecified),-1,5,0,17*,6,-5,0,-4
Cc1ccccc1NC(=O)Cc1nc(COC(=O)COc2cccc(C)c2C)cs1,-3,5,1,15*,10,1,-1,-4
CCn1c(C)nc2cc(NC(=O)Nc3cccc(C(C)=O)c3)ccc21,-3,1,20,-1,0,-12,.,.
O=C(NC1CCCC1)c1cccc2c1C(=O)c1ccc(N3CCCCC3)cc1S2(=O)=O,-1,10,10,-4,21,-3,.,.
O=C(NCc1ccccc1)C(C1CC1)n1c(=O)c(-c2cc3ccccc3[nH]2)nc2ccccc21 (stereo unspecified),.,1,.,15*,-2,.,0,2
